Experiments:
[1] = molecular target: Macrophage-stimulating protein receptor (Homo sapiens, UniProt Q04912); experiment: Inhibition of MST1R (unknown origin)
[2] = molecular target: Dual specificity protein kinase CLK1 (Homo sapiens, UniProt P49759); settings: dose 100.0 nM
[3] = molecular target: Signal transducer and activator of transcription 5A (Homo sapiens) (UniProt P42229); experiment: Inhibition of STAT5 phosphorylation in human HEL cells by Western blot analysis; type: cell-based; settings: dose <= 1.0 µM
Method in brief: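 HEL cells were starved overnight in RPMI with 1% FCS, then exposed to compound for 2 h at 37 °C. Cells were lysed in RIPA buffer (50 mM HEPES pH 7.4, 150 mM NaCl, 1% Triton X-100, deoxycholate, 0.1% SDS) with protease and phosphatase inhibitors. Protein was quantified by Bradford assay and blots were developed by chemiluminescence. Membranes were stripped and reprobed for total STAT5.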

[4] = molecular target: T1, Macrophage colony-stimulating factor 1 receptor (Homo sapiens, UniProt P07333); settings: dose 100.0 nM
T1 sequence (P07333 whole entry): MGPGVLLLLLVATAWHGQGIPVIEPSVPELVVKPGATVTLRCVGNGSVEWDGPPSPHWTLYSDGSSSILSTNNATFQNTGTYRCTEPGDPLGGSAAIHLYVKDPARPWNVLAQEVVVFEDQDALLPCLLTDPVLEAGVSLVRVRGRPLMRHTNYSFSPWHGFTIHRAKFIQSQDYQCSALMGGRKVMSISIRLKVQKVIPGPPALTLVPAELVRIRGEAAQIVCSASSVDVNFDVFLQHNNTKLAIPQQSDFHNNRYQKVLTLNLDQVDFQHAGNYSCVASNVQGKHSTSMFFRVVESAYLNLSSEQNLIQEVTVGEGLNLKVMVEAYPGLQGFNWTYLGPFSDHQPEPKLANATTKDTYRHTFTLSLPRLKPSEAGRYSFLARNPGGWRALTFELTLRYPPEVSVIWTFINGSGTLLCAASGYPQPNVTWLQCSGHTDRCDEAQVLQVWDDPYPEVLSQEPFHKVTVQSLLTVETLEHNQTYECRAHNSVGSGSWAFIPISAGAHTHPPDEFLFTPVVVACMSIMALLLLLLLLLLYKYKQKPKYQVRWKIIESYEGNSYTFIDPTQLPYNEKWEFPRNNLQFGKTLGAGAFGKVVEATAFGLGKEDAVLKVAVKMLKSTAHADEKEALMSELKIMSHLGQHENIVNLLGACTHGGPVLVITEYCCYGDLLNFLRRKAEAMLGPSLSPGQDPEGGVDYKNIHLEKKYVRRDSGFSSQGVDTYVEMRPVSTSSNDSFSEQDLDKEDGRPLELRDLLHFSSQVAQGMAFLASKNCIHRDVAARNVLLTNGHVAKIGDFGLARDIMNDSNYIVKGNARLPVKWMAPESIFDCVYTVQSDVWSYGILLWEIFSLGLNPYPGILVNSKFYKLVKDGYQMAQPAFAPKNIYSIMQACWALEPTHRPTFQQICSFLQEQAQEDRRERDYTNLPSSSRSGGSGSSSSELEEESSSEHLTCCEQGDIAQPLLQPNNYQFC

[5] = molecular target: Tyrosine-protein kinase Fyn (Homo sapiens, UniProt P06241); experiment: Inhibition of FYN (unknown origin)
[6] = molecular target: Inhibitor of nuclear factor kappa-B kinase subunit beta (Homo sapiens, UniProt O14920); experiment: Inhibition of IKBKB (unknown origin)
Insulin receptor = Insulin receptor (Homo sapiens, UniProt P06213); experiment: Inhibition of INSR (unknown origin)
Aurora kinase B = Aurora kinase B (Homo sapiens, UniProt Q96GD4); experiment: Inhibition of AURKB (unknown origin)
[7] = molecular target: Tyrosine-protein kinase Srms (Homo sapiens, UniProt Q9H3Y6); experiment: Inhibition of SRMS (unknown origin)
[8] = molecular target: Serine/threonine-protein kinase N1 (Homo sapiens, UniProt Q16512); settings: dose 100.0 nM
[9] = molecular target: Serine/threonine-protein kinase Sgk1 (Homo sapiens) (UniProt O00141); settings: dose 100.0 nM
[10] = molecular target: Inhibitor of nuclear factor kappa-B kinase subunit beta (Homo sapiens) (UniProt O14920); settings: dose 100.0 nM
[11] = molecular target: Tyrosine-protein kinase ITK/TSK (Homo sapiens, UniProt Q08881); experiment: Inhibition of ITK (unknown origin)
Sequence of Tyrosine-protein kinase ITK/TSK (Q08881 whole entry): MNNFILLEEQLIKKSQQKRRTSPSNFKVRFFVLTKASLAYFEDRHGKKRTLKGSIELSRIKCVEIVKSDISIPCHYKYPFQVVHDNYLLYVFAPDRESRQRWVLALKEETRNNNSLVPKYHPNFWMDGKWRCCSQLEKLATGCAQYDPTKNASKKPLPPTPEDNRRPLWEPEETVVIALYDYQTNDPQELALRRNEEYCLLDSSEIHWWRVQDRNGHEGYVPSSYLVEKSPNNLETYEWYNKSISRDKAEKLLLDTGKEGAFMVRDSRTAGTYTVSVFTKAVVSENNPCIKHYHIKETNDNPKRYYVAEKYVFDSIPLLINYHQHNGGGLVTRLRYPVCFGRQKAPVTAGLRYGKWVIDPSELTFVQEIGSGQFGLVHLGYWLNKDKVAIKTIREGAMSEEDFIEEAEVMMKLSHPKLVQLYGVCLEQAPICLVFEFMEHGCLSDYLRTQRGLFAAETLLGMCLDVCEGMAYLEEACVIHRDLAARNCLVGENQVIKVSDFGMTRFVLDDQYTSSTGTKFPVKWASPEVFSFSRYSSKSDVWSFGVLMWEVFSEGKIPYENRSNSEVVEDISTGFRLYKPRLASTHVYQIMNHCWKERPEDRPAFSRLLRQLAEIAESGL

[12] = Inhibition of CDK2/cyclin A (unknown origin); design: species or system Homo sapiens
[13] = molecular target: Aurora kinase C (Homo sapiens) (UniProt Q9UQB9); settings: dose 100.0 nM
[14] = molecular target: Protein-tyrosine kinase 6 (Homo sapiens, UniProt Q13882); experiment: Inhibition of PTK6 (unknown origin)
[15] = molecular target: Signal transducer and activator of transcription 3 (Homo sapiens) (UniProt P40763); experiment: Inhibition of STAT3 phosphorylation in human HEL cells by Western blot analysis; type: cell-based; settings: dose 0.1-5 µM
[16] = molecular target: Serine/threonine-protein kinase PLK1 (Homo sapiens, UniProt P53350); experiment: Inhibition of PLK1 (unknown origin)
Sequence of Serine/threonine-protein kinase PLK1 (P53350 whole entry): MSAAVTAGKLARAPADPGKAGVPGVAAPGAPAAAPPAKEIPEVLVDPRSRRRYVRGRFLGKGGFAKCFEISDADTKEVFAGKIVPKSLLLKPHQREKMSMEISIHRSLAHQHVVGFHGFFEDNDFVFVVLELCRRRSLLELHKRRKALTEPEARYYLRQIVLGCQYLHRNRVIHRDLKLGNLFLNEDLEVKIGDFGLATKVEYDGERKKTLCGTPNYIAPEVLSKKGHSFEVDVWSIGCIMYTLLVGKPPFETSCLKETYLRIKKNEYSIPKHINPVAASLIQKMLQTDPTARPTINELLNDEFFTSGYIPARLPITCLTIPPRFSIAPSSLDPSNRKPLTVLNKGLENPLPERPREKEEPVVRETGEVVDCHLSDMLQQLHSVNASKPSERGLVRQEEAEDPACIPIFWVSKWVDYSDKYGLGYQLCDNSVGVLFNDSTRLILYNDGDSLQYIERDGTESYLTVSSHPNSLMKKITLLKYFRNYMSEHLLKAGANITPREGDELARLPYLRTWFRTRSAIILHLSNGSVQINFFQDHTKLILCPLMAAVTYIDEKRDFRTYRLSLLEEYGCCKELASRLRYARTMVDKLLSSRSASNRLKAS

[17] = molecular target: Mitogen-activated protein kinase kinase kinase 8 (Homo sapiens, UniProt P41279); experiment: Inhibition of MAP3K8 (unknown origin)
Sequence of Mitogen-activated protein kinase kinase kinase 8 (P41279 whole entry): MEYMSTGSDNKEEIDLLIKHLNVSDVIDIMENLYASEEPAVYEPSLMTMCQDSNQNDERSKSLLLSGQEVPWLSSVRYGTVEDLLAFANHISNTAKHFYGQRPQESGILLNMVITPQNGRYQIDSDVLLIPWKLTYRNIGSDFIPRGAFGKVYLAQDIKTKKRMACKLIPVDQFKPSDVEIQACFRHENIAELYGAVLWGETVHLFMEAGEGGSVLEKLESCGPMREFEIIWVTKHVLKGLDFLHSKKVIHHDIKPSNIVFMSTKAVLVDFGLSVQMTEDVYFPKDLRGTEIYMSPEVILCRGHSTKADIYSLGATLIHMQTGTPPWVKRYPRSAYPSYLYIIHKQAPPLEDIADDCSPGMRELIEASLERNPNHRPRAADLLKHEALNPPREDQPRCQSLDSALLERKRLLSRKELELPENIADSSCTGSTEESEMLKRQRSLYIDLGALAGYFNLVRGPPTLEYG

[18] = molecular target: Serine/threonine-protein kinase D2 (Homo sapiens) (UniProt Q9BZL6); settings: dose 100.0 nM
[19] = molecular target: Serine/threonine-protein kinase D1 (Homo sapiens) (UniProt Q15139); settings: dose 100.0 nM
[20] = molecular target: ALK tyrosine kinase receptor (Homo sapiens, UniProt Q9UM73); experiment: Inhibition of ALK (unknown origin)
[21] = molecular target: T1, Macrophage colony-stimulating factor 1 receptor; experiment: Inhibition of CSF1R (unknown origin)
[22] = molecular target: Mitogen-activated protein kinase 1 (Homo sapiens, UniProt P28482); settings: dose 100.0 nM
Ephrin type-B receptor 3 = Ephrin type-B receptor 3 (Homo sapiens, UniProt P54753); experiment: Inhibition of EPHB3 (unknown origin)
[23] = molecular target: MAP kinase-activated protein kinase 2 (Homo sapiens, UniProt P49137); experiment: Inhibition of MAPKAPK2 (unknown origin)
Sequence of MAP kinase-activated protein kinase 2 (P49137 whole entry): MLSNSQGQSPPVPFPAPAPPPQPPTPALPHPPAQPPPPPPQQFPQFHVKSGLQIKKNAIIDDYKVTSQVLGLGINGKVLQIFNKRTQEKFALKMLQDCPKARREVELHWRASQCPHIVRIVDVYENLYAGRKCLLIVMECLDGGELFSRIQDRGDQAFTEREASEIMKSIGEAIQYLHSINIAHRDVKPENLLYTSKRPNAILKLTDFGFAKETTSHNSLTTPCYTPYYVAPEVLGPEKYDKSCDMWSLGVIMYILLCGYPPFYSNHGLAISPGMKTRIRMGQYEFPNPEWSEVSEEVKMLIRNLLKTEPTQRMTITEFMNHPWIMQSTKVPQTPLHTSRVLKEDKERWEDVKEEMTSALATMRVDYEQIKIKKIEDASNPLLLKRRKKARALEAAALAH

[24] = molecular target: Insulin-like growth factor 1 receptor (Homo sapiens, UniProt P08069); experiment: Inhibition of IGF1R (unknown origin)
[25] = molecular target: Mitogen-activated protein kinase kinase kinase kinase 2 (Homo sapiens) (UniProt Q12851); settings: dose 100.0 nM
SRSF protein kinase 3 = SRSF protein kinase 3 (Homo sapiens, UniProt Q9UPE1); experiment: Inhibition of STK23 (unknown origin)
[26] = molecular target: Tyrosine-protein kinase JAK1 (Homo sapiens) (UniProt P23458); settings: dose 100.0 nM
[27] = molecular target: Activin receptor type-1B (Homo sapiens) (UniProt P36896); settings: dose 100.0 nM
Sequence of Activin receptor type-1B (Homo sapiens) (P36896 whole entry): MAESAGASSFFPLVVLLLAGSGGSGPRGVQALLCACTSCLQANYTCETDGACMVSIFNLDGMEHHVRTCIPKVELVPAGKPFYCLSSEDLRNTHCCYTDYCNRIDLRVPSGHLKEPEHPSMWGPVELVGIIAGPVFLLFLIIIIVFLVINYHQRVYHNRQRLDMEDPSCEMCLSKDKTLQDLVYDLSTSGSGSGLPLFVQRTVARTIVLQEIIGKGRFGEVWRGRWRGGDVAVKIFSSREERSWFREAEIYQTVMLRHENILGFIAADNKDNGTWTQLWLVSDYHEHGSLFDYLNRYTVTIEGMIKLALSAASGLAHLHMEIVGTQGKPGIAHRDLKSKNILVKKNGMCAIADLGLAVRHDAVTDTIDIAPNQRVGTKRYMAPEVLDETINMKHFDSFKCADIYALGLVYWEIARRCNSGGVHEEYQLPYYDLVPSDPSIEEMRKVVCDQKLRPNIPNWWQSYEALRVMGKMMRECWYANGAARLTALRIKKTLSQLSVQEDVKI

[28] = molecular target: Serine/threonine-protein kinase Nek9 (Homo sapiens) (UniProt Q8TD19); settings: dose 100.0 nM
[29] = molecular target: Serine/threonine-protein kinase D2 (Homo sapiens, UniProt Q9BZL6); experiment: Inhibition of PRKD2 (unknown origin)
[30] = molecular target: Vascular endothelial growth factor receptor 2 (Homo sapiens, UniProt P35968); experiment: Inhibition of KDR (unknown origin)
[31] = molecular target: Serine/threonine-protein kinase 25 (Homo sapiens, UniProt O00506); experiment: Inhibition of STK25 (unknown origin)
Sequence of Serine/threonine-protein kinase 25 (O00506 whole entry): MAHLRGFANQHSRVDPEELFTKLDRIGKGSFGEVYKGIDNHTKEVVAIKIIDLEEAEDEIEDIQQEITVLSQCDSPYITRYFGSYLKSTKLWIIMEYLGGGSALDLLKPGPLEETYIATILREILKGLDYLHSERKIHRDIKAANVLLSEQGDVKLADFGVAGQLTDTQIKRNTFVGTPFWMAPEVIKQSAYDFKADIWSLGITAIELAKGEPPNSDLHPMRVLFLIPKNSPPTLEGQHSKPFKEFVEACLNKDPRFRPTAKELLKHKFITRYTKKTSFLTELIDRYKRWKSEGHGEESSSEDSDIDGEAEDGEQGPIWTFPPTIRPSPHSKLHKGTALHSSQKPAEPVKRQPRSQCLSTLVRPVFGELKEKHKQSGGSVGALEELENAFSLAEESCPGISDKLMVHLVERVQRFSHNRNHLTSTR

[32] = molecular target: Platelet-derived growth factor receptor beta (Homo sapiens, UniProt P09619); experiment: Inhibition of PDGFRB (unknown origin)
[33] = molecular target: AMP-activated protein kinase (AMPK) alpha-1/beta-1/gamma-1 (Homo sapiens, UniProt P54619+Q13131+Q9Y478); experiment: Inhibition of AMPK alpha1/beta1/gamma1 (unknown origin); type: protein-complex assay
[34] = molecular target: Cyclin-dependent kinase 5/CDK5 activator 1 (Homo sapiens, UniProt Q00535); experiment: Inhibition of CDK5/p35 (unknown origin); type: protein-complex assay
[35] = molecular target: Muscle, skeletal receptor tyrosine-protein kinase (Homo sapiens, UniProt O15146); experiment: Inhibition of MUSK (unknown origin)
[36] = molecular target: Interleukin-1 receptor-associated kinase 4 (Homo sapiens, UniProt Q9NWZ3); experiment: Inhibition of IRAK4 (unknown origin)
Sequence of Interleukin-1 receptor-associated kinase 4 (Q9NWZ3 whole entry): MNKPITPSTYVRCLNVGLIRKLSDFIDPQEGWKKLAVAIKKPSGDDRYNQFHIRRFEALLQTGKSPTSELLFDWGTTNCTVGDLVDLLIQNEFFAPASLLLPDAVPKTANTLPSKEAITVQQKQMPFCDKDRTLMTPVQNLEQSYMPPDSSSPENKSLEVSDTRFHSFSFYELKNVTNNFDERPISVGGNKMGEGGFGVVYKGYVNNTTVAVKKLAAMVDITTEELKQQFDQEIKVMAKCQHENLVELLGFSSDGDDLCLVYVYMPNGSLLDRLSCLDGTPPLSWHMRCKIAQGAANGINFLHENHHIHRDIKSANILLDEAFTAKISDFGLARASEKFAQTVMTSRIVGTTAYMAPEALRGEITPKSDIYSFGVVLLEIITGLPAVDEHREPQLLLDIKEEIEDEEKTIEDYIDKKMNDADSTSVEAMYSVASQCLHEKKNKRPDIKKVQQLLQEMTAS

[37] = molecular target: Calcium/calmodulin-dependent protein kinase type 1D (Homo sapiens, UniProt Q8IU85); experiment: Inhibition of CAMK1 delta (unknown origin)
Ephrin type-A receptor 1 = Ephrin type-A receptor 1 (Homo sapiens, UniProt P21709); experiment: Inhibition of EPHA1 (unknown origin)
[38] = molecular target: cAMP-dependent protein kinase catalytic subunit alpha (Homo sapiens, UniProt P17612); experiment: Inhibition of PRKACA (unknown origin)
[39] = molecular target: AMP-activated protein kinase (AMPK) alpha-1/beta-1/gamma-1 (Homo sapiens) (UniProt P54619+Q9Y478+Q13131); settings: dose 100.0 nM
[40] = molecular target: Dual specificity protein kinase CLK2 (Homo sapiens, UniProt P49760); experiment: Inhibition of CLK2 (unknown origin)

Sequence of Dual specificity protein kinase CLK1 (P49759 whole entry, looked up): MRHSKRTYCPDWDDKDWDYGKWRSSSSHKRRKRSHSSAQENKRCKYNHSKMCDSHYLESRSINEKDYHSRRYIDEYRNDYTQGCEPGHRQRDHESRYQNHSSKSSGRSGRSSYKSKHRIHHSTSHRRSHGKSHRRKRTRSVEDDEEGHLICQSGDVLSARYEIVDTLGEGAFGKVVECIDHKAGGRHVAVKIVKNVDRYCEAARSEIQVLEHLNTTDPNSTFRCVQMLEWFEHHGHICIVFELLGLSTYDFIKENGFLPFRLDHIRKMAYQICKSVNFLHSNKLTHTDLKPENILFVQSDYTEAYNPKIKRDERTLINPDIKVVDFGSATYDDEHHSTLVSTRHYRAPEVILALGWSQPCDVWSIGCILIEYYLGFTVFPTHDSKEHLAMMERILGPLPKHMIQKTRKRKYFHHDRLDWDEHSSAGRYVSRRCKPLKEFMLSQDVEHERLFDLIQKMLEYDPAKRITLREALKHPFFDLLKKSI

N#CCNC(=O)c1ccc(-c2ccnc(Nc3ccc(N4CCOCC4)cc3)n2)cc1 [MOMELOTINIB]
IC50 [1]: < 1 µM
inhibition [2]: < 50%
inhibition [3]: Dose-Dependent Effect
inhibition [4]: < 50%
IC50 [5]: > 1 µM
IC50 [6]: < 1 µM
IC50 (Insulin receptor): > 1 µM
IC50 (Aurora kinase B): < 1 µM
IC50 [7]: > 1 µM
inhibition [8]: < 50%
inhibition [9]: < 50%
inhibition [10]: < 50%
IC50 [11]: > 1 µM
IC50 [12]: < 0.1 µM
inhibition [13]: < 50%
IC50 [14]: > 1 µM
inhibition [15]: Dose-Dependent Effect
IC50 [16]: > 1 µM
IC50 [17]: < 1 µM
inhibition [18]: < 50%
inhibition [19]: > 50%
IC50 [20]: > 1 µM
IC50 [21]: < 1 µM
inhibition [22]: < 50%
IC50 (Ephrin type-B receptor 3): > 1 µM
IC50 [23]: > 1 µM
IC50 [24]: > 1 µM
inhibition [25]: < 50%
IC50 (SRSF protein kinase 3): > 1 µM
inhibition [26]: > 50%
inhibition [27]: < 50%
inhibition [28]: < 50%
IC50 [29]: < 1 µM
IC50 [30]: < 1 µM
IC50 [31]: > 1 µM
IC50 [32]: > 1 µM
IC50 [33]: < 1 µM
IC50 [34]: < 1 µM
IC50 [35]: < 1 µM
IC50 [36]: > 1 µM
IC50 [37]: < 1 µM
IC50 (Ephrin type-A receptor 1): > 1 µM
IC50 [38]: > 1 µM
inhibition [39]: < 50%
IC50 [40]: > 1 µM

— ChEMBL document CHEMBL5705885, “CYT387, a selective JAK1/JAK2 inhibitor: in vitro assessment of kinase selectivity and preclinical studies using cell lines and primary cells from polycythemia vera patients” (Leukemia, 2009)
